Bioassay records deposited in PubChem BioAssay by several laboratories.
VIM-2 inh: blocks Pseudomonas aeruginosa VIM-2 metallo-beta-lactamase; purified VIM-2, nitrocefin hydrolysis, epi-absorbance fluorescence; inhibition, % at 5.6 µM; hit rate 0.89% among 290,000;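 active means inhibition above the mean of all tested compounds plus 3 SD, cutoff set per screening run, cut at about 7.5% in these data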;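 further: red hydrolysis product quenches plate fluorescence so inhibitors raise well fluorescence; 0% = enzyme with DMSO and 100% = DMSO without enzyme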
ANO1 block: mouse TMEM16A channel inhibition, primary screen. Q8BHY3. normalized B-score (activity score, 25-100; higher = stronger inhibition) at 10 µM. HEK293 TMEM16A/YFP iodide influx fluorescence, ionomycin. AID 588511. hit rate 1.2% among 310,000;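 active means ratio plate-corrected score three or more library SD toward inhibition, starting fluorescence score within five deviations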;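 further: score derived from kinetic fluorescence span divided by baseline fluorescence per well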
IMP-1 inh: inhibitors of Pseudomonas aeruginosa IMP-1 metallo-beta-lactamase. purified IMP-1, nitrocefin hydrolysis, epi-absorbance fluorescence. inhibition, % at 5.6 µM. hit rate 0.45% among 290,000;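 active means inhibition above the mean plus 3 SD of all compounds in the same screening run, cut at about 4.5% in these data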;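 further: 0% = IMP-1 with DMSO and 100% = DMSO wells lacking enzyme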
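System – purified recombinant IMP-1 beta-lactamase · Input – IMP-1 dispensed at 0.2 nM · Timing – 15 min preincubation plus 25 min reaction at 25 °C · Signal – Epi-absorbance fluorescence, 480 nm excitation, 530 nm emission · Measure – percent IMP-1 inhibition derived from blank-referenced optical density · Controls – Enzyme-plus-DMSO low control, enzyme-free DMSO high control · Replication – singlicate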
CHT PAM: allosterically activates the human high affinity choline transporter; Q9GZV3; CHT-expressing cells, membrane potential dye, choline EC20; hits give high values; LV-AA mutant CHT in HEK293 cells; B-score at 10 µM; hit rate 0.49% among 310,000; AID 488977;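 active means initial fluorescence not abnormally high and integrated response B-score, plate-corrected, over 3 SD above library mean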
Target sequence (Q9GZV3 whole entry, looked up): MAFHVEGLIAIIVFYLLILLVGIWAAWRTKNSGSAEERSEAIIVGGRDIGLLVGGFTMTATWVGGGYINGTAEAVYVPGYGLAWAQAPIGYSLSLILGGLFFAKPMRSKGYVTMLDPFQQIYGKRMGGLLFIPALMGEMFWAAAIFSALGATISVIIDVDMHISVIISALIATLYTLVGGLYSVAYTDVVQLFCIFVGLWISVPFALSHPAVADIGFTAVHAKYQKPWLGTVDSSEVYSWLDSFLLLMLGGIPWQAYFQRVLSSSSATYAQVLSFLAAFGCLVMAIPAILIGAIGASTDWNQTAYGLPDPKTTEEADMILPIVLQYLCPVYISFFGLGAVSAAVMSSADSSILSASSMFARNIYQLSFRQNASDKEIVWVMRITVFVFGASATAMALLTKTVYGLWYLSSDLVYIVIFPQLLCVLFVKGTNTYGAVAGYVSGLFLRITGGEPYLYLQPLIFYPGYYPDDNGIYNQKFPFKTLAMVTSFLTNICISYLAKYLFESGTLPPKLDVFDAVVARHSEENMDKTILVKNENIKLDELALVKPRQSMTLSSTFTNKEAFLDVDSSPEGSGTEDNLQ
TMEM16A act: activators or potentiators of mouse TMEM16A chloride channel; hit rate 0.3% among 340,000; HEK293 TMEM16A/YFP-H148Q/I152L, iodide quench fluorescence; hits give low values; B-score at 10 µM; AID 623877;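 active means fluorescence-ratio B-score plate-corrected deviation score at least 3 library SD below zero, with starting fluorescence score within 5 deviations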;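 further: channel opened by trigger with iodide after compound preincubation; score built on the fluorescence ratio of max minus min over baseline; more negative score means more quench and so TMEM16A activation or potentiation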
CHT block: inhibits the human high affinity choline transporter; Q9GZV3; CHT-expressing cells, membrane potential dye, choline response; hits give low values; B-score at 10 µM; hit rate 0.86% among 310,000; AID 488975;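 active means B-score over 3 SD under the library average, and starting fluorescence ratio not unusually high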;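 further: choline stimulus applied at its EC90 after an EC20 pre-addition; B-score computed on integrated fluorescence ratio after choline addition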
Starred values were filed as active, the others as inactive; i = inactive; nt = not tested or not shown. Compounds with a hit are over-represented: about 3.4% of the library has one in this group of screens.

SMILES	VIM-2 inh	ANO1 block	IMP-1 inh	CHT PAM	TMEM16A act	CHT block
CCN(CC)c1ccc([C@H]2[C@@H]3CCCC[C@]3(O)CCN2CC(=O)NCc2ccco2)cc1	-2	i	-2	i	i	i
Cc1ccc(/C(N)=N/OC(=O)CN(C)S(=O)(=O)c2ccc(C)cc2)cc1	-3	i	-3	i	i	i
CN(C)c1ccc(-c2c(-c3ccc4c(c3)OCO4)noc2-c2ccsc2)cn1	-2	i	-2	i	i	i
O=C(Nc1ccc2c(c1)OCO2)C1CC(c2ccc(Cl)cc2)=NO1 (stereo unspecified)	-3	100*	-2	i	i	i
O=C(CCCOc1ccccc1)NCCc1ccccc1	0	i	1	i	i	i
N#CC1=C(N)NC(SCc2ccc(Br)cc2)=C(C#N)C12CCCCC2	0	100*	3	i	i	i
CCn1c(SCC(=O)N/N=C/c2c[nH]c3ccccc23)nnc1-c1ccc(C(C)(C)C)cc1	-5	25*	-3	i	i	i
COc1ccc(CCNc2nc(-c3ccccn3)cs2)cc1OC	2	i	-2	i	-6.2*	i
CNS(=O)(=O)c1cccc(C(=O)OCc2cc(=O)oc3c(C)c(O)ccc23)c1	4	100*	-1	i	i	-6.3*
N#CC1=C(N)NC(SCC(=O)Nc2ccc(Br)cc2)=C(C#N)C12CCCCC2	-2	100*	-5	i	i	i
O=C(C[n+]1cc(Br)cc(Br)c1)c1ccc(-c2ccccc2)cc1	-2	i	-5	i	nt	i
Nc1nc(SCC(=O)N2N=C(c3ccc(Cl)cc3)CC2c2ccco2)n[nH]1 (stereo unspecified)	11*	i	-1	i	i	i
COC(=O)c1cc(Br)cn1S(=O)(=O)c1ccccc1	-1	i	-2	i	i	i
Cc1ccc(NS(=O)(=O)c2cc(NC(=O)c3ccc4c(c3)NC(=O)CS4)ccc2C)c(C)c1	-2	i	-2	i	i	i
Cc1cc(NC(=O)COC(=O)CNS(=O)(=O)c2c(F)cc(F)cc2Br)no1	nt	nt	nt	nt	i	nt
COc1ccc(C(=O)NNC(=O)c2ccccc2[N+](=O)[O-])cc1[N+](=O)[O-]	-3	i	1	i	i	i
CCN(CC)CCNC(=O)c1ccc2c(=O)n(C3CCCC3)c(=S)[nH]c2c1	-2	i	-2	i	i	-15*
CCn1cc(/C=C(\NC(=O)c2ccccc2Cl)C(=O)NCCN2CCOCC2)c2ccccc21	-1	i	-2	i	i	i
CCSC1=C(C#N)C2(CCCC2)C(C#N)=C(N)N1	-2	i	-1	i	nt	i
CC1CCN(C(=O)c2[nH]cnc2C(=O)Nc2ccon2)CC1	nt	nt	nt	nt	i	nt
COCCn1c(C)nnc1SCC(=O)NNC(=O)c1ccc(Cl)cc1	-4	i	-4	i	i	i
O=C(C1CCN(c2ncnc3c2sc2cccc(F)c23)CC1)N1CCOCC1	11*	i	-2	i	i	i
COc1ccc(Nc2nc(-c3ccncc3)nc3ccccc23)cc1	11*	i	-2	i	i	i
Cc1ccc(NC(=O)COC(=O)c2cccc(C)c2[N+](=O)[O-])cc1S(=O)(=O)N1CCCCC1	nt	nt	nt	nt	i	nt
CCN(CC)CCNC(=S)Nc1ccc2nc(N3CCCC3)cc(C)c2c1	-1	i	-1	i	i	i
SMILES	VIM-2 inh	ANO1 block	IMP-1 inh	CHT PAM	TMEM16A act	CHT block
CCC1C(=O)N=C(SCC(=O)Nc2ccc(C)cc2)N(c2ccccc2)C1=O (stereo unspecified)	-1	i	-2	i	i	i
CCOC(=O)c1[nH]ncc1CN1CCc2ccc(NC(=O)C3CCCO3)cc2C1 (stereo unspecified)	-1	i	-3	i	i	i
COc1ccc(C2=NS(=O)(=O)N(C)C(C(=O)Nc3ccc(C(C)=O)cc3)=C2)cc1OC	-3	25*	-1	i	i	i
Cc1onc(-c2ccccc2Cl)c1C(=O)Oc1cc(N)n(S(=O)(=O)c2ccc(F)cc2)n1	1	25*	1	i	i	i
NC(=S)Nc1ccc(Oc2ccc(NC(N)=S)cc2)cc1	-2	i	15*	i	i	i
CC(=O)Oc1c(I)cc(I)cc1C(=O)Nc1ccc(Cl)cc1	-2	100*	-3	i	i	i
Cc1c(O)c(CN2CCCC2)cc2c1oc(=O)c1ccccc12	9.0*	i	0	i	i	i
CCOC(=O)C(Sc1ncnc2c1sc1nc(N3CCOCC3)c3c(c12)CCCC3)c1ccccc1 (stereo unspecified)	-6	nt	6.2*	nt	nt	nt
Clc1ccc2c(c1)C(N1CCNCC1)Cc1ccccc1S2 (stereo unspecified)	-2	25*	1	i	i	i
O=C1c2c(Br)c(Br)c(Br)c(Br)c2C(=O)N1c1ccccn1	5	i	1	i	i	i
Cc1ccccc1NC(=O)c1ccccc1O	-5	25*	-4	i	i	i
CCOC(=O)C1CCN(C(=O)c2cc3c(=O)n4cccc(C)c4nc3s2)CC1	10*	i	0	i	i	i
COc1ccc(OC)c(C2=Nn3c(nnc3-c3cccc(OC(C)C)c3)SC2)c1	-1	i	-3	i	-5*	i
Cc1cccc(NC(=O)c2cc3ccccc3o2)c1	-6	i	-5	i	i	i
O=C(Nc1ccc(-c2cn3ccccc3n2)cc1)c1cccs1	-4	i	6.4*	i	i	i
O=S(=O)(O)c1cc(O)c2c(O)c(N=Nc3cc(Cl)ccc3O)c(S(=O)(=O)O)cc2c1	-8	i	5.7*	i	i	i
O=C(Nc1cccnc1)c1ccc(COc2cc(Cl)ccc2Cl)o1	-3	i	-2	i	i	i
CCOC(=O)N1CCC(N2CCN(C3CCCC3)C(CCO)C2)CC1 (stereo unspecified)	-2	i	-3	i	i	i
O=C(NCCNC(=O)c1cc(OCC(F)(F)F)ccc1OCC(F)(F)F)Nc1cccc(C(F)(F)F)c1	1	i	7.0*	i	i	i
O=[N+]([O-])c1ccccc1S(=O)(=O)N1CCN(c2ccccc2)CC1	-2	i	-1	i	i	i
O=C(c1ccc2c3n(nc2c1)-c1ccccc1CO3)N1CCOCC1	nt	i	nt	i	i	i
